Reference: ChEMBL document CHEMBL2412955, “Synthesis and antibacterial activities of N-substituted-glycinyl 1H-1,2,3-triazolyl oxazolidinones” (2013)
In brackets after ≈: the same amount, converted by molar mass.

Columns and labels:
Type in all cases: functional
Staphylococcus aureus [1] = assay: Antibacterial activity against methicillin-resistant Staphylococcus aureus after 18 hrs by NCCLS agar dilution method
How it was run: (§1)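 Clinical isolates were tested by agar dilution on Mueller-Hinton agar with drug dilutions from 0.12 to 64 µg/ml. Test compounds were dissolved in 80% DMSO in water. Final inoculum was 10^7 CFU/ml, incubated at 35 °C for 18 h. MIC was the lowest concentration inhibiting visible growth.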

Staphylococcus aureus [2] = assay: Antibacterial activity against methicillin-susceptible Staphylococcus aureus after 18 hrs by NCCLS agar dilution method; how it was run: as §1
Moraxella catarrhalis [3] = assay: Antibacterial activity against Moraxella catarrhalis clinical isolate 255 after 18 hrs by NCCLS agar dilution method; conditions: clinical isolate 255, 18 h
How it was run: (§2)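 NCCLS agar dilution on Mueller-Hinton agar with 5% sheep blood added to support growth. Drug dilutions 0.12–64 µg/ml. Test agents in 80% DMSO in water, linezolid in 40% water in ethanol. Final inoculum 10^7 CFU/ml, 18 h at 35 °C. MIC read as the lowest concentration with no visible growth.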

Enterococcus [4] = assay: Antibacterial activity against vancomycin-susceptible Enterococcus after 18 hrs by NCCLS agar dilution method; how it was run: as §1
Enterococcus [5] = assay: Antibacterial activity against vancomycin-resistant Enterococcus after 18 hrs by NCCLS agar dilution method; how it was run: as §1
Escherichia coli = assay: Antibacterial activity against Escherichia coli ATCC 25922 after 18 hrs by NCCLS agar dilution method; conditions: ATCC 25922, 18 h
How it was run: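 Agar dilution per NCCLS on Mueller-Hinton agar, drug dilutions 0.12–64 µg/ml. Linezolid dissolved in 40% water in ethanol, vancomycin in water, test agents in 80% DMSO in water. Inoculum 10^7 CFU/ml (final), incubated 35 °C for 18 h. MIC is the lowest concentration preventing visible growth.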

Moraxella catarrhalis [6] = assay: Antibacterial activity against Moraxella catarrhalis clinical isolate 36 after 18 hrs by NCCLS agar dilution method; conditions: clinical isolate 36, 18 h; how it was run: as §2
Moraxella catarrhalis [7] = assay: Antibacterial activity against Moraxella catarrhalis clinical isolate 2824 after 18 hrs by NCCLS agar dilution method; conditions: clinical isolate 2824, 18 h; how it was run: as §2
Streptococcus pneumoniae [8] = assay: Antibacterial activity against penicillin-resistant Streptococcus pneumoniae after 18 hrs by NCCLS agar dilution method
How it was run: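 Agar dilution was run on Mueller-Hinton agar supplemented with 5% sheep blood, with drug dilutions from 0.12 to 64 µg/ml. Test compounds were dissolved in 80% DMSO in water. Final inoculum was 10^7 CFU/ml, incubated at 35 °C for 18 h. MIC was the lowest concentration preventing visible growth.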

Staphylococcus [9] = assay: Antibacterial activity against methicillin-resistant coagulase-negative Staphylococcus after 18 hrs by NCCLS agar dilution method; how it was run: as §1
Moraxella catarrhalis [10] = assay: Antibacterial activity against Moraxella catarrhalis clinical isolate 125 after 18 hrs by NCCLS agar dilution method; conditions: clinical isolate 125, 18 h; how it was run: as §2
Staphylococcus aureus [11] = assay: Antibacterial activity against Staphylococcus aureus ATCC 25923 after 18 hrs by […] in presence of human plasma; conditions: ATCC 25923, Plasma
How it was run: (§3)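 To gauge plasma protein binding and/or plasma instability, MIC was determined in Mueller-Hinton broth containing 50% human plasma. Linezolid served as a reference agent. Ratio compares this MIC with the MIC obtained without plasma.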

Moraxella catarrhalis [12] = assay: Antibacterial activity against Moraxella catarrhalis ATCC 8176 after 18 hrs by NCCLS agar dilution method; conditions: ATCC 8176, 18 h; how it was run: as §2
Haemophilus influenzae = assay: Antibacterial activity against Haemophilus influenzae ATCC 49247 after 18 hrs by NCCLS agar dilution method; conditions: ATCC 49247, 18 h; how it was run: as §2
Moraxella catarrhalis [13] = assay: Antibacterial activity against Moraxella catarrhalis clinical isolate 1 after 18 hrs by NCCLS agar dilution method; conditions: clinical isolate 1, 18 h; how it was run: as §2
Staphylococcus [14] = assay: Antibacterial activity against methicillin-susceptible coagulase-negative Staphylococcus after 18 hrs by NCCLS agar dilution method; how it was run: as §1
Moraxella catarrhalis [15] = assay: Antibacterial activity against Moraxella catarrhalis clinical isolate 3447 after 18 hrs by NCCLS agar dilution method; conditions: clinical isolate 3447, 18 h; how it was run: as §2
Moraxella catarrhalis [16] = assay: Antibacterial activity against Moraxella catarrhalis clinical isolate 138 after 18 hrs by NCCLS agar dilution method; conditions: clinical isolate 138, 18 h; how it was run: as §2
Staphylococcus aureus [17] = assay: Antibacterial activity against Staphylococcus aureus ATCC 25923 after 18 hrs by NCCLS agar dilution method; conditions: ATCC 25923, 18 h
How it was run: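 Plain Mueller-Hinton agar, agar dilution per NCCLS, concentrations 0.12–64 µg/ml. Test agents in 80% DMSO in water, linezolid in 40% water in ethanol, vancomycin in water. Final inoculum 10^7 CFU/ml, 35 °C for 18 h. MIC = lowest concentration inhibiting visible growth.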

Moraxella catarrhalis [18] = assay: Antibacterial activity against Moraxella catarrhalis clinical isolate 112 after 18 hrs by NCCLS agar dilution method; conditions: clinical isolate 112, 18 h; how it was run: as §2
Staphylococcus aureus [19] = assay: Ratio of PH027 MIC to compound MIC for methicillin-susceptible Staphylococcus aureus
Staphylococcus [20] = assay: Ratio of PH027 MIC to compound MIC for methicillin-susceptible coagulase-negative Staphylococcus
Enterococcus [21] = assay: Ratio of PH084 MIC to compound MIC for vancomycin-susceptible Enterococcus
Moraxella catarrhalis [22] = assay: Ratio of linezolid MIC to compound MIC for Moraxella catarrhalis ATCC 8176
Staphylococcus [23] = assay: Ratio of PH084 MIC to compound MIC for methicillin-susceptible coagulase-negative Staphylococcus
Staphylococcus [24] = assay: Ratio of linezolid MIC to compound MIC for methicillin-susceptible coagulase-negative Staphylococcus
Streptococcus pneumoniae [25] = assay: Ratio of PH084 MIC to compound MIC for penicillin-resistant Streptococcus pneumoniae
Streptococcus pneumoniae [26] = assay: Ratio of linezolid MIC to compound MIC for penicillin-resistant Streptococcus pneumoniae
Staphylococcus aureus [27] = assay: Ratio of PH084 MIC to compound MIC for methicillin-susceptible Staphylococcus aureus
Enterococcus [28] = assay: Ratio of PH027 MIC to compound MIC for vancomycin-susceptible Enterococcus
Streptococcus pneumoniae [29] = assay: Ratio of PH027 MIC to compound MIC for penicillin-resistant Streptococcus pneumoniae
Enterococcus [30] = assay: Ratio of linezolid MIC to compound MIC for vancomycin-susceptible Enterococcus
Staphylococcus aureus [31] = assay: Ratio of linezolid MIC to compound MIC for methicillin-susceptible Staphylococcus aureus
Staphylococcus aureus [32] = assay: Ratio of MIC for Staphylococcus aureus ATCC 25923 to MIC for Staphylococcus aureus ATCC 25923 in presence of human plasma; how it was run: as §3

SMILES	MIC (Staphylococcus aureus [1])	MIC (Staphylococcus aureus [2])	MIC (Moraxella catarrhalis [3])	MIC (Enterococcus [4])	MIC (Enterococcus [5])	MIC (Escherichia coli)	MIC (Moraxella catarrhalis [6])	MIC (Moraxella catarrhalis [7])	MIC (Streptococcus pneumoniae [8])	MIC (Staphylococcus [9])	MIC (Moraxella catarrhalis [10])	MIC (Staphylococcus aureus [11])	MIC (Moraxella catarrhalis [12])	MIC (Haemophilus influenzae)	MIC (Moraxella catarrhalis [13])	MIC (Staphylococcus [14])	MIC (Moraxella catarrhalis [15])	MIC (Moraxella catarrhalis [16])	MIC (Staphylococcus aureus [17])	MIC (Moraxella catarrhalis [18])	other results
Cc1cn(C[C@H]2CN(c3ccc(N4CCN(C(=O)CNC(=O)c5cccs5)CC4)c(F)c3)C(=O)O2)nn1	1 µg/mL (≈ 1.9 µM)	1 µg/mL (≈ 1.9 µM)	8 µg/mL (≈ 15.2 µM)	1 µg/mL (≈ 1.9 µM)	1 µg/mL (≈ 1.9 µM)	> 64 µg/mL	8 µg/mL (≈ 15.2 µM)	8 µg/mL (≈ 15.2 µM)	0.5 µg/mL (≈ 0.948 µM)	1 µg/mL (≈ 1.9 µM)	8 µg/mL (≈ 15.2 µM)	8 µg/mL	8 µg/mL (≈ 15.2 µM)	16 µg/mL (≈ 30.3 µM)	≥ 8 µg/mL	1 µg/mL (≈ 1.9 µM)	≥ 8 µg/mL	8 µg/mL (≈ 15.2 µM)	2 µg/mL (≈ 3.79 µM)	8 µg/mL (≈ 15.2 µM)	
O=C(NCC(=O)N1CCN(c2ccc(N3C[C@H](Cn4ccnn4)OC3=O)cc2F)CC1)c1ccc([N+](=O)[O-])o1	0.06 µg/mL (≈ 0.111 µM)	0.06 µg/mL (≈ 0.111 µM)	1 µg/mL (≈ 1.84 µM)	0.25 µg/mL (≈ 0.461 µM)	0.25 µg/mL (≈ 0.461 µM)	> 64 µg/mL	1 µg/mL (≈ 1.84 µM)	1 µg/mL (≈ 1.84 µM)	< 0.25 µg/mL	0.06 µg/mL (≈ 0.111 µM)	1 µg/mL (≈ 1.84 µM)	< 0.25 µg/mL	1 µg/mL (≈ 1.84 µM)	8 µg/mL (≈ 14.7 µM)	1 µg/mL (≈ 1.84 µM)	0.06 µg/mL (≈ 0.111 µM)	1 µg/mL (≈ 1.84 µM)	1 µg/mL (≈ 1.84 µM)	< 0.25 µg/mL	1 µg/mL (≈ 1.84 µM)	Ratio (Staphylococcus aureus [19]): 4; Ratio (Staphylococcus [20]): 4; Ratio (Enterococcus [21]): 4; Ratio (Moraxella catarrhalis [22]): 8; Ratio (Staphylococcus [23]): 4; Ratio (Staphylococcus [24]): 4; Ratio (Streptococcus pneumoniae [25]): 4; Ratio (Streptococcus pneumoniae [26]): 4; Ratio (Staphylococcus aureus [27]): 4; Ratio (Enterococcus [28]): 4; Ratio (Streptococcus pneumoniae [29]): 4; Ratio (Enterococcus [30]): 4; Ratio (Staphylococcus aureus [31]): 4
O=C(NCC(=O)N1CCN(c2ccc(N3C[C@H](Cn4ccnn4)OC3=O)cc2F)CC1)c1cc([N+](=O)[O-])cc([N+](=O)[O-])c1	0.5 µg/mL (≈ 0.837 µM)	0.5 µg/mL (≈ 0.837 µM)	0.25 µg/mL (≈ 0.418 µM)	0.5 µg/mL (≈ 0.837 µM)	1 µg/mL (≈ 1.67 µM)	> 64 µg/mL	0.25 µg/mL (≈ 0.418 µM)	0.25 µg/mL (≈ 0.418 µM)	0.25 µg/mL (≈ 0.418 µM)	0.5 µg/mL (≈ 0.837 µM)	0.25 µg/mL (≈ 0.418 µM)	16 µg/mL	0.5 µg/mL (≈ 0.837 µM)	16 µg/mL (≈ 26.8 µM)	0.25 µg/mL (≈ 0.418 µM)	0.5 µg/mL (≈ 0.837 µM)	0.25 µg/mL (≈ 0.418 µM)	0.25 µg/mL (≈ 0.418 µM)	1 µg/mL (≈ 1.67 µM)	0.25 µg/mL (≈ 0.418 µM)	Ratio (Moraxella catarrhalis [22]): 16; Ratio (Staphylococcus aureus [32]): 16
Cc1cn(C[C@H]2CN(c3ccc(N4CCN(C(=O)CNC(=O)c5cc([N+](=O)[O-])cc([N+](=O)[O-])c5)CC4)c(F)c3)C(=O)O2)nn1	1 µg/mL (≈ 1.64 µM)	1 µg/mL (≈ 1.64 µM)	0.5 µg/mL (≈ 0.818 µM)	1 µg/mL (≈ 1.64 µM)	2 µg/mL (≈ 3.27 µM)	> 64 µg/mL	1 µg/mL (≈ 1.64 µM)	1 µg/mL (≈ 1.64 µM)	0.25 µg/mL (≈ 0.409 µM)	1 µg/mL (≈ 1.64 µM)	0.5 µg/mL (≈ 0.818 µM)	8 µg/mL	1 µg/mL (≈ 1.64 µM)	> 16 µg/mL	1 µg/mL (≈ 1.64 µM)	1 µg/mL (≈ 1.64 µM)	0.5 µg/mL (≈ 0.818 µM)	1 µg/mL (≈ 1.64 µM)	2 µg/mL (≈ 3.27 µM)	0.5 µg/mL (≈ 0.818 µM)	Ratio (Moraxella catarrhalis [22]): 8; Ratio (Staphylococcus aureus [32]): 4
